Data as given in ChEMBL document CHEMBL4715912, “Discovery of a novel series of indolinylpyrimidine-based GPR119 agonists: Elimination of ether-a-go-go-related gene liability using a hydrogen bond acceptor-focused approach” (Bioorg Med Chem, 2021).

Legend:
[1] = Partition coefficient, logD between 1-octanol and pH 7.4 aqueous buffer by chromatographic analysis; assay type: physicochemical; settings: 1-octanol/pH 7.4 aqueous buffer
Method in brief: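 LogD at pH 7.4, octanol/aqueous buffer partition, estimated by a chromatographic method adapted from a published procedure.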

[2] = target: T1, hERG (KCNH2) (Homo sapiens, UniProt Q12809); assay: (§1) Inhibition of human ERG expressed in CHO cells at 10 uM incubated for 5 mins by patch-clamp assay relative to control; assay type: cell-based; settings: CHO cells expressing human ERG
T1 sequence (Q12809 whole entry): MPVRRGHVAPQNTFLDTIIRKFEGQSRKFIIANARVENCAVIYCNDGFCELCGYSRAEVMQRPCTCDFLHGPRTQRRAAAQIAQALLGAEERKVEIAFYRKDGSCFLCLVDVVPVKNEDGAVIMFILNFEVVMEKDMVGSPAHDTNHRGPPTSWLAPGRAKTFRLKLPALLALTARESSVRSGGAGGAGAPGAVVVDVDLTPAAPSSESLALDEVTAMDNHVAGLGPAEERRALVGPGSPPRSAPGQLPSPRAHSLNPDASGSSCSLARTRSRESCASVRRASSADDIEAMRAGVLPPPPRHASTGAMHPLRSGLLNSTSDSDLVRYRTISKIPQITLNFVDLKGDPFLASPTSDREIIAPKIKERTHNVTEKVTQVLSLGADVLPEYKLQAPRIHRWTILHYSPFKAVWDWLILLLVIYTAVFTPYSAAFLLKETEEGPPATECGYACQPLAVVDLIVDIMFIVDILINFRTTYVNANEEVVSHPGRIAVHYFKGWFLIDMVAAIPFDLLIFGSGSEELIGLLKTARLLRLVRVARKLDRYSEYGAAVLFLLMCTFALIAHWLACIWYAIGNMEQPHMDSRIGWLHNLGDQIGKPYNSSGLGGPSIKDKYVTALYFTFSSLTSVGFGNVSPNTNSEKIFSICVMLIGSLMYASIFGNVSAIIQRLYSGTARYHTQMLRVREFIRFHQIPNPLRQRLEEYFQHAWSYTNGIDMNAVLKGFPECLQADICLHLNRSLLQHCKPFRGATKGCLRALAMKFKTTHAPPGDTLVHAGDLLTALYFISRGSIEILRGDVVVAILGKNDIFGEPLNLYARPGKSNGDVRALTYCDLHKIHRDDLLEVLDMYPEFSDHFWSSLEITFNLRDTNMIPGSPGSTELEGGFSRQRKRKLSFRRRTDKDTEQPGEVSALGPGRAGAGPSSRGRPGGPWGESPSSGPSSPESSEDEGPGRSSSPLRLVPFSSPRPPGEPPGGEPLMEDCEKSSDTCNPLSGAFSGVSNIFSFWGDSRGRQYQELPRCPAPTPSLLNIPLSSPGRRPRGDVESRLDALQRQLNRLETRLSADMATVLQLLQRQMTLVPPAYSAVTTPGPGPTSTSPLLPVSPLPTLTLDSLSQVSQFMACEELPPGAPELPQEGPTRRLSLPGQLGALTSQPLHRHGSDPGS
Method in brief: (§2)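 hERG-expressing CHO cells grown at 32 °C, recorded by population patch clamp after amphotericin B perforation; PBS with Ca/Mg outside, KCl/EGTA/HEPES pH 7.3 inside. Holding −80 mV, step to 40 mV 2 s, then −50 mV 2 s; peak tail current before and after 5 min compound exposure. Percent inhibition = 100 − post/pre × 100; mean ± SD, n = 4.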

[3] = target: T2, Glucose-dependent insulinotropic receptor (Homo sapiens, UniProt Q8TDV5); assay: Agonist activity at human GPR119 expressed in CHO cells co-expressing cyclic AMP response element incubated for 2 hrs by steady-glo luciferase assay; assay type: cell-based
T2 sequence (Q8TDV5 whole entry): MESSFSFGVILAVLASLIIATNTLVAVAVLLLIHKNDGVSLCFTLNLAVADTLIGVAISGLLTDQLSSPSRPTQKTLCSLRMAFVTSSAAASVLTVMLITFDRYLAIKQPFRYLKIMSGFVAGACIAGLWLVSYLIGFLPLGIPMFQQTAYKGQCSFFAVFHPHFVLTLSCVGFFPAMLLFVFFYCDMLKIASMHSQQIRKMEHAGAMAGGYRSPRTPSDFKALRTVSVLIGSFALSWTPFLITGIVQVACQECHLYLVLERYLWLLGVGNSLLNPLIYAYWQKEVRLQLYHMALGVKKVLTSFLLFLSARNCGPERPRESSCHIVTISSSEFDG
Method in brief: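 CHO cells stably expressing human GPR119, seeded at 10,000 cells/well in MEM α with 500 µg/mL Geneticin overnight, then exposed to graded compound concentrations in MEM α/20 mmol/L HEPES/0.1% BSA for 2 h. cAMP-driven luciferase read with Steady-Glo. Response normalized between vehicle and a 10 µM reference agonist; EC50 as mean of n = 2.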

[4] = Intrinsic clearance in rat liver microsomes at 1 uM measured after 15 to 30 mins in presence of NADPH generating system by LC/MS/MS analysis; assay type: ADME, Microsome; settings: time 15-30 min, read-out: CLH
Method in brief: (§3)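 Human or rat liver microsomes at 0.2 mg/mL protein in 50 mM potassium phosphate pH 7.4 with 1 µM compound; reaction started with NADPH-generating system (5 mM MgCl2, 5 mM glucose-6-phosphate, 0.5 mM β-NADP+, 1.5 units/mL G6PDH). Stopped with acetonitrile at 15 and 30 min, parent by LC/MS/MS; rate from concentration–time slope, expressed as µL/min/mg.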

[5] = Intrinsic clearance in human liver microsomes at 1 uM measured after 15 to 30 mins in presence of NADPH generating system by LC/MS/MS analysis; assay type: ADME, Microsome; settings: time 15-30 min, read-out: CLH; method in brief: as §3
[6] = Total clearance in rat at 0.1 mg/kg, iv by LC/MS/MS analysis; assay type: ADME, organism-based; settings: in vivo
Method in brief: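 Cassette intravenous dosing at 0.1 mg/kg to non-fasted animals. Plasma taken from blood samples, deproteinized and centrifuged, and compound levels in supernatant quantified by LC/MS/MS.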

[7] = target: T1, hERG (KCNH2); assay: Inhibition of human ERG expressed in CHO cells at 30 uM incubated for 5 mins by patch-clamp assay relative to control; assay type: cell-based; settings: CHO cells expressing human ERG; method in brief: as §2
[8] = target: Voltage-gated inwardly rectifying potassium channel KCNH2 (Homo sapiens, UniProt Q12809); assay: as §1; assay type: cell-based; settings: cho, 5 min, 10 µM; method in brief: as §2
Voltage-gated inwardly rectifying potassium channel KCNH2, sequence (Q12809 whole entry): as the sequence (Q12809 whole entry) above

logD [1]	EC50 [3]	microsomal CLint at 1 µM [4]	microsomal CLint at 1 µM [5]	clearance [6]	SMILES	inhibition at 5 min, 10 µM [2]	inhibition at 5 min, 30 µM [7]	inhibition (INH) [8]
2.7	41 nM	–	–	–	CC(C)c1noc(N2CCC(Oc3cc(N4CCc5cc(S(=O)(=O)CCO)ccc54)ncn3)CC2)n1	102%	–	–
–	–	–	69 µL/min/mg	3.83 mL/min/kg	CC(C)c1noc(N2CCC(Oc3cc(N4CCc5cc(S(C)(=O)=O)ccc54)ncn3)CC2)n1	106%	–	–
2.7	48 nM	–	–	–	CC(C)c1noc(N2CCC(Oc3cc(N4CCc5cc([S+]([O-])CCO)ccc54)ncn3)CC2)n1 (racemic)	107%	–	–
–	57 nM	–	–	–	CC(C)SC(=O)N1CCC(Oc2cc(N3CCc4cc([S+]([O-])CCO)ccc43)ncn2)CC1 (stereo in doubt; form 1)	–	–	44%
3.3	9.7 nM	–	–	–	CC(C)SC(=O)N1CCC(Oc2cc(N3CCc4cc([S+]([O-])CCO)ccc43)ncn2)CC1 (stereo in doubt; form 2)	–	–	101%
5.3	> 10000 nM	–	–	–	CC(C)SC(=O)N1CCC(Oc2cc(N3CCc4ccccc43)ncn2)CC1	14%	16%	–
–	14 nM	–	–	–	CC(C)SC(=O)N1CCC(Oc2cc(N3CCc4cc([S+]([O-])CCO)ccc43)ncn2)CC1 (racemic)	–	–	95%
3.6	3.2 nM	–	–	–	CC(C)SC(=O)N1CCC(Oc2cc(N3CCc4cc(S(C)(=O)=O)ccc43)ncn2)CC1	89%	–	–

The remaining lines, values behind:

SMILES	logD [1]	EC50 [3]	microsomal CLint at 1 µM [4]	microsomal CLint at 1 µM [5]	clearance [6]	inhibition at 5 min, 10 µM [2]	inhibition at 5 min, 30 µM [7]	inhibition (INH) [8]
CC(C)c1noc(N2CCC(Oc3cc(N4CCc5cc(N6CCCC6=O)ccc54)ncn3)CC2)n1	3.7	33 nM	138 µL/min/mg	–	–	20%	–	–
CC(C)c1noc(N2CCC(Oc3cc(N4CCc5cc(N6CC(O)CCC6=O)ccc54)ncn3)CC2)n1 (racemic)	2.6	90 nM	7 µL/min/mg	1 µL/min/mg	–	18%	–	–
CC(C)c1noc(N2CCC(Oc3cc(N4CCc5cc(N6CCC[C@@H](O)C6=O)ccc54)ncn3)CC2)n1	3.3	25 nM	–	–	6.25 mL/min/kg	23%	–	–
CC(=O)N(C)c1ccc2c(c1)CCN2c1cc(OC2CCN(c3nc(C(C)C)no3)CC2)ncn1	3.7	75 nM	17 µL/min/mg	173 µL/min/mg	–	66%	108%	–
CC(C)c1noc(N2CCC(Oc3cc(N4CCc5cc(N6CCCC(O)C6=O)ccc54)ncn3)CC2)n1 (racemic)	3.3	17 nM	4 µL/min/mg	–	–	20%	–	–
CC(C)c1noc(N2CCC(Oc3cc(N4CCc5cc(N6CCNCC6=O)ccc54)ncn3)CC2)n1	2.7	36 nM	98 µL/min/mg	–	–	15%	–	–
CC(C)c1noc(N2CCC(Oc3cc(N4CCc5cc(N6CCCCC6=O)ccc54)ncn3)CC2)n1	3.8	17 nM	13 µL/min/mg	–	–	31%	–	–
CC(C)c1noc(N2CCC(Oc3cc(N4CCc5cc(N6CCCS6(=O)=O)ccc54)ncn3)CC2)n1	3.2	9.7 nM	1 µL/min/mg	18 µL/min/mg	–	19%	–	–
CCc1cnc(N2CCC(C(C)COC(=O)N3CCc4cc(S(C)(=O)=O)cc(F)c43)CC2)nc1 (centres undefined)	–	–	365 µL/min/mg	329 µL/min/mg	47.7 mL/min/kg	75%	–	–
CC(C)c1noc(N2CCC(Oc3cc(N4CCc5cc(N6CCCNS6(=O)=O)ccc54)ncn3)CC2)n1	3.2	24 nM	21 µL/min/mg	79 µL/min/mg	–	20%	–	–
CC(C)c1noc(N2CCC(Oc3cc(N4CCc5cc(N6CCC(O)CC6=O)ccc54)ncn3)CC2)n1 (racemic)	2.8	89 nM	13 µL/min/mg	4 µL/min/mg	–	18%	–	–
CC(C)OC(=O)N1CCC(Oc2cc(N3CCc4cc(S(C)(=O)=O)ccc43)ncn2)CC1	–	–	–	–	–	84%	–	–
CC(C)c1noc(N2CCC(Oc3cc(N4CCc5cc(C6CCCCC6=O)ccc54)ncn3)CC2)n1 (racemic)	4.7	48 nM	141 µL/min/mg	78 µL/min/mg	–	13%	–	–
CC(C)c1noc(N2CCC(Oc3cc(N4CCc5cc(N6CCOCC6=O)ccc54)ncn3)CC2)n1	3.1	15 nM	46 µL/min/mg	27 µL/min/mg	–	54%	–	–
